Source: article PMC3683571 (Journal of the American Chemical Society, 2013)
“Also recorded” adds a separate entry of the source.

Assays:
[1] = in previous studies, no reference given; cited from earlier work
PSMA monomer = assay: Phage-based ELISA, binding to PSMA monomer; conditions: Figure 1, standard error (n = 3)
PSMA = PSMA (Homo sapiens, UniProt Q04609); assay: Biosensing; assay type: binding
How it was run: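 Virus-PEDOT films, with ligand-displaying phage either unwrapped or wrapped with a chemically synthesized ligand wrapper, were exposed to a series of PSMA dimer concentrations. The read-out was relative impedance change (ΔR/Ro) versus frequency, with noise taken as the SD of five impedance measurements. Controls were films with control phage, ligand-free films, and films with wrapper alone; transferrin receptor served as a specificity target. Kd, Hill n and LOD came from Hill fits.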

PSMA dimer = assay: Phage-based ELISA, binding to PSMA dimer; conditions: as shown in Figure 1

PSMA, sequence (Q04609 whole entry): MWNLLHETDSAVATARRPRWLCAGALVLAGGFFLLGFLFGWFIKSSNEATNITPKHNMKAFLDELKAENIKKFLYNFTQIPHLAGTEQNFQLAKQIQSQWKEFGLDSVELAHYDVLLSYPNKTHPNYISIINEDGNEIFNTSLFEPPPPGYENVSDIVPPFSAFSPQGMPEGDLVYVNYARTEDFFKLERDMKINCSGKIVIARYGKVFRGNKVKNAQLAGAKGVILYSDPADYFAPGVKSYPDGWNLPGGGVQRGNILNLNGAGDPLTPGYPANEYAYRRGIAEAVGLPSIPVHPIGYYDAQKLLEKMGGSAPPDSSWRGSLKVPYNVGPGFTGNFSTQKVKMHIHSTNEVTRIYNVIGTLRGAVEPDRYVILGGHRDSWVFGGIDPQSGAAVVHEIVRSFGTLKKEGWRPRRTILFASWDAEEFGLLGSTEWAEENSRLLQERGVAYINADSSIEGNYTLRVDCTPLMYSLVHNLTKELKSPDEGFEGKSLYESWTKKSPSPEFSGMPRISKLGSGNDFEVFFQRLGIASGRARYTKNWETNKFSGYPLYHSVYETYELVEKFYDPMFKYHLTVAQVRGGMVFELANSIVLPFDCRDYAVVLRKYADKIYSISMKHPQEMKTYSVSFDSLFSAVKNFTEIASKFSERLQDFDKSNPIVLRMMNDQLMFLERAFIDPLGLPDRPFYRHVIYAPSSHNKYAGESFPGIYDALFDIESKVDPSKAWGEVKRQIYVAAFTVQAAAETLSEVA

Sequence	solubility in water [1]	binding to the PSMA monomer (ELISA) (PSMA monomer)	further results
SECVEVFQNSCDW [compound 2]	limited solubility in water	–	–
SECVEVFQNSCDW [phage-2]	–	Neither phage-displayed ligand binds with significant affinity to the PSMA monomer	LOD (calculated) (PSMA; PBF, defined as 3x over background signal, calculated from line fits to the data in Figure 4F): 6 nM; cooperative binding (PSMA; from n-values obtained >1, Hill fit, PBF): can access cooperative binding
CALCEFLG [KCS-1]	–	–	binding to PSMA / change in impedance, negative controls (PSMA; EIS, PBF-Tween buffer, PEDOT films): no significant binding to PSMA; also recorded: negligible change in impedance caused by the wrapper
CALCEFLG [phage-1]	–	Neither phage-displayed ligand binds with significant affinity to the PSMA monomer	–
CALCEFLG [compound 1]	limited solubility in water	–	apparent affinity for PSMA, peptide 1 versus peptide 2 (PSMA dimer): much lower apparent affinity for PSMA than peptide 2
